From ChEMBL document CHEMBL1132256, “Structure-activity relationships for substituted bis(acridine-4-carboxamides): a new class of anticancer agents” (J Med Chem, 1999)

test system: SK-OV-3; assay: inhibitory activity against ovarian carcinoma SKOV3 cell line.; type: functional; details: Homo sapiens
How it was run: (§1)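 Tested in the NCI human cell line panel. GI50 = drug concentration (nM) giving growth inhibition to 50% of controls; values below 10 nM were taken as 10 nM in calculations.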

| GI50 [µM] | Compound |
| --- | --- |
| 0.166 | CN(CCCNC(=O)c1cccc2cc3cccc(Br)c3nc12)CCCNC(=O)c1cccc2cc3cccc(Br)c3nc12 |
| 3.04 | Cc1ccc2cc3cccc(C(=O)NCCCN(C)CCCNC(=O)c4cccc5cc6ccc(C)cc6nc45)c3nc2c1 |
| 8.38 | CN(CCCNC(=O)c1c(Cl)ccc2cc3ccccc3nc12)CCCNC(=O)c1c(Cl)ccc2cc3ccccc3nc12 |
| 10 | CCc1cccc2cc3cccc(C(=O)NCCCN(C)CCCNC(=O)c4cccc5cc6cccc(CC)c6nc45)c3nc12 |

test system: P388; assay: Inhibitory activity against Murine […]; type: functional, cell-based; details: Mus musculus
How it was run: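 Murine P388 leukemia cells seeded at 4.5 × 10^3 cells/well, cultured 3 days with drug; growth measured by [3H]TdR uptake. IC50 = drug concentration (nM) reducing cell number to 50% of controls. Independent assays in duplicate, CV ca. 25%.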

| IC50 [µM] | Compound |
| --- | --- |
| 0.015 | CN(CCCNC(=O)c1cccc2cc3cccc(Br)c3nc12)CCCNC(=O)c1cccc2cc3cccc(Br)c3nc12 |
| 0.345 | Cc1ccc2cc3cccc(C(=O)NCCCN(C)CCCNC(=O)c4cccc5cc6ccc(C)cc6nc45)c3nc2c1 |
| > 200 | CN(CCCNC(=O)c1c(Cl)ccc2cc3ccccc3nc12)CCCNC(=O)c1c(Cl)ccc2cc3ccccc3nc12 |
| 0.17 | CCc1cccc2cc3cccc(C(=O)NCCCN(C)CCCNC(=O)c4cccc5cc6cccc(CC)c6nc45)c3nc12 |

test system: Lewis lung carcinoma cell line; assay: Inhibitory activity of tested against Murine Lewis lung carcinoma; type: functional, cell-based; details: Mus musculus
How it was run: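 Lewis lung carcinoma (LLTC) cells at 10^3 cells/well, 4-day continuous drug exposure, growth read by sulforhodamine assay. IC50 (nM) = concentration giving 50% of control cell number. Duplicate independent assays, CV ca. 25%.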

| IC50 [µM] | Compound |
| --- | --- |
| 0.006 | CN(CCCNC(=O)c1cccc2cc3cccc(Br)c3nc12)CCCNC(=O)c1cccc2cc3cccc(Br)c3nc12 |
| 0.056 | Cc1ccc2cc3cccc(C(=O)NCCCN(C)CCCNC(=O)c4cccc5cc6ccc(C)cc6nc45)c3nc2c1 |
| 2.98 | CN(CCCNC(=O)c1c(Cl)ccc2cc3ccccc3nc12)CCCNC(=O)c1c(Cl)ccc2cc3ccccc3nc12 |
| 0.027 | CCc1cccc2cc3cccc(C(=O)NCCCN(C)CCCNC(=O)c4cccc5cc6cccc(CC)c6nc45)c3nc12 |

test system: HCT-116; assay: inhibitory activity against colon HCT116 cell line.; type: functional; details: Homo sapiens; how it was run: as §1

| GI50 [µM] | Compound |
| --- | --- |
| < 0.01 | CN(CCCNC(=O)c1cccc2cc3cccc(Br)c3nc12)CCCNC(=O)c1cccc2cc3cccc(Br)c3nc12 |
| 0.13 | Cc1ccc2cc3cccc(C(=O)NCCCN(C)CCCNC(=O)c4cccc5cc6ccc(C)cc6nc45)c3nc2c1 |
| 0.171 | CN(CCCNC(=O)c1c(Cl)ccc2cc3ccccc3nc12)CCCNC(=O)c1c(Cl)ccc2cc3ccccc3nc12 |
| 0.221 | CCc1cccc2cc3cccc(C(=O)NCCCN(C)CCCNC(=O)c4cccc5cc6cccc(CC)c6nc45)c3nc12 |

test system: CAKI-1; assay: inhibitory activity against renal tumor […] cell line.; type: functional; details: Homo sapiens; how it was run: as §1

| Compound | GI50 [µM] |
| --- | --- |
| CN(CCCNC(=O)c1cccc2cc3cccc(Br)c3nc12)CCCNC(=O)c1cccc2cc3cccc(Br)c3nc12 | < 0.01 |
| Cc1ccc2cc3cccc(C(=O)NCCCN(C)CCCNC(=O)c4cccc5cc6ccc(C)cc6nc45)c3nc2c1 | 0.669 |
| CN(CCCNC(=O)c1c(Cl)ccc2cc3ccccc3nc12)CCCNC(=O)c1c(Cl)ccc2cc3ccccc3nc12 | 4.58 |
| CCc1cccc2cc3cccc(C(=O)NCCCN(C)CCCNC(=O)c4cccc5cc6cccc(CC)c6nc45)c3nc12 | 0.104 |

test system: Jurkat; assay: Concentration required to inhibit 50% growth of human Jurkat cells; type: functional, cell-based; details: not given
How it was run: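 Jurkat leukemia (JLC) cells seeded at 3.75 × 10^3 cells/well and exposed to drug for 4 days; growth measured by sulforhodamine assay. IC50 = drug concentration (nM) reducing cell number to 50% of control cultures. Independent assays in duplicate, coefficients of variation ca. 25%.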

| IC50 [µM] | Compound |
| --- | --- |
| 0.024 | CN(CCCNC(=O)c1cccc2cc3cccc(Br)c3nc12)CCCNC(=O)c1cccc2cc3cccc(Br)c3nc12 |
| 0.177 | Cc1ccc2cc3cccc(C(=O)NCCCN(C)CCCNC(=O)c4cccc5cc6ccc(C)cc6nc45)c3nc2c1 |
| 0.9 | CN(CCCNC(=O)c1c(Cl)ccc2cc3ccccc3nc12)CCCNC(=O)c1c(Cl)ccc2cc3ccccc3nc12 |
| 0.113 | CCc1cccc2cc3cccc(C(=O)NCCCN(C)CCCNC(=O)c4cccc5cc6cccc(CC)c6nc45)c3nc12 |

test system: HT-29; assay: inhibitory activity against colon HT-29 cell line.; type: functional; details: Homo sapiens; how it was run: as §1

| GI50 [µM] | Compound |
| --- | --- |
| < 0.01 | CN(CCCNC(=O)c1cccc2cc3cccc(Br)c3nc12)CCCNC(=O)c1cccc2cc3cccc(Br)c3nc12 |
| 0.062 | Cc1ccc2cc3cccc(C(=O)NCCCN(C)CCCNC(=O)c4cccc5cc6ccc(C)cc6nc45)c3nc2c1 |
| 0.727 | CN(CCCNC(=O)c1c(Cl)ccc2cc3ccccc3nc12)CCCNC(=O)c1c(Cl)ccc2cc3ccccc3nc12 |
| 1.39 | CCc1cccc2cc3cccc(C(=O)NCCCN(C)CCCNC(=O)c4cccc5cc6cccc(CC)c6nc45)c3nc12 |

test system: MCF7; assay: inhibitory activity against multi drug resistant MCF cell line.; type: functional; details: Homo sapiens, in the assay text read “MCF7 cell line” for “multi drug resistant MCF cell line”; how it was run: as §1

| GI50 [µM] | Compound |
| --- | --- |
| 0.013 | CN(CCCNC(=O)c1cccc2cc3cccc(Br)c3nc12)CCCNC(=O)c1cccc2cc3cccc(Br)c3nc12 |
| 0.53 | Cc1ccc2cc3cccc(C(=O)NCCCN(C)CCCNC(=O)c4cccc5cc6ccc(C)cc6nc45)c3nc2c1 |
| 0.488 | CN(CCCNC(=O)c1c(Cl)ccc2cc3ccccc3nc12)CCCNC(=O)c1c(Cl)ccc2cc3ccccc3nc12 |
| 0.265 | CCc1cccc2cc3cccc(C(=O)NCCCN(C)CCCNC(=O)c4cccc5cc6cccc(CC)c6nc45)c3nc12 |

test system: NCI/ADR-RES; assay: inhibitory activity against multi drug resistant NCI/ADR cell line.; type: functional; details: Homo sapiens; how it was run: as §1

| Compound | GI50 [µM] |
| --- | --- |
| CN(CCCNC(=O)c1cccc2cc3cccc(Br)c3nc12)CCCNC(=O)c1cccc2cc3cccc(Br)c3nc12 | 0.11 |
| Cc1ccc2cc3cccc(C(=O)NCCCN(C)CCCNC(=O)c4cccc5cc6ccc(C)cc6nc45)c3nc2c1 | 0.407 |
| CN(CCCNC(=O)c1c(Cl)ccc2cc3ccccc3nc12)CCCNC(=O)c1c(Cl)ccc2cc3ccccc3nc12 | 37 |
| CCc1cccc2cc3cccc(C(=O)NCCCN(C)CCCNC(=O)c4cccc5cc6cccc(CC)c6nc45)c3nc12 | 1.34 |

test system: Jurkat; assay: Ratio of inhibitory activity against amsacrine resistant jurkat cells to inhibitory activity against wild type human jurkat cells; type: functional; details: not given
How it was run: (§2)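 Wild-type Jurkat (JLC) and its amsacrine-resistant (JLA) or doxorubicin-resistant (JLD) sublines each seeded at 3.75 × 10^3 cells/well, 4 days with drug, sulforhodamine read-out. IC50 (nM) for 50% of control cell number; ratio = resistant-line IC50 divided by JLC IC50. Duplicate assays, CV ca. 25%.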

| Compound | Ratio |
| --- | --- |
| CN(CCCNC(=O)c1cccc2cc3cccc(Br)c3nc12)CCCNC(=O)c1cccc2cc3cccc(Br)c3nc12 | 0.4 |
| Cc1ccc2cc3cccc(C(=O)NCCCN(C)CCCNC(=O)c4cccc5cc6ccc(C)cc6nc45)c3nc2c1 | 0.7 |
| CN(CCCNC(=O)c1c(Cl)ccc2cc3ccccc3nc12)CCCNC(=O)c1c(Cl)ccc2cc3ccccc3nc12 | 0.9 |
| CCc1cccc2cc3cccc(C(=O)NCCCN(C)CCCNC(=O)c4cccc5cc6cccc(CC)c6nc45)c3nc12 | 0.7 |

test system: Jurkat; assay: Ratio of inhibitory activity against doxorubicin resistant jurkat cells to inhibitory activity against wild type human jurkat cells; type: functional; details: not given; how it was run: as §2

| Compound | Ratio |
| --- | --- |
| CN(CCCNC(=O)c1cccc2cc3cccc(Br)c3nc12)CCCNC(=O)c1cccc2cc3cccc(Br)c3nc12 | 0.9 |
| Cc1ccc2cc3cccc(C(=O)NCCCN(C)CCCNC(=O)c4cccc5cc6ccc(C)cc6nc45)c3nc2c1 | 0.9 |
| CN(CCCNC(=O)c1c(Cl)ccc2cc3ccccc3nc12)CCCNC(=O)c1c(Cl)ccc2cc3ccccc3nc12 | 1.2 |
| CCc1cccc2cc3cccc(C(=O)NCCCN(C)CCCNC(=O)c4cccc5cc6cccc(CC)c6nc45)c3nc12 | 0.9 |
